Data taken from publication PMC3569859 (Bioorganic & medicinal chemistry, 2008).

System: sodium currents expressed in rat hippocampal neurons
Type: cell-based
Settings: cultured hippocampal neurons
How it was run: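 E18 rat hippocampal neurons were trypsin-dissociated and kept up to 4 weeks on poly-L-lysine over a glial monolayer in serum-free MEM with N2. Whole-cell clamp was done at 20–22 °C with a CsF pipette and a 30 mM NaCl bath containing Cd2+ and TEA, both pH 7.3. After 5 min at −90 mV, 25 ms steps to −10 mV were applied with P/4 leak subtraction. Test compound was superfused at 50 μM, then washed out.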

SMILES | Reversibility of Na current block on washout
CC(C)c1cc(CCCCC(O)(C(N)=O)C(F)(F)F)cc(C(C)C)c1O (centres unmarked) [Compound 4, 2-Hydroxy-6-(4-hydroxy-3,5-diisopropyl-phenyl)-2-trifluoromethyl-hexanoic acid amide] | fully reversible
CC(C)c1cc(CCCCCCC(O)(C(N)=O)C(F)(F)F)cc(C(C)C)c1O (centres unmarked) [Compound 5, 2-Hydroxy-8-(4-hydroxy-3,5-diisopropyl-phenyl)-2-trifluoromethyl-octanoic acid amide] | fully reversible
